DENV2 CPE = protects cells from dengue virus 2 cytopathic effect; hit rate 1.7% among 350,000; DENV2-infected cells, cytopathic effect rescue, plate reader; CPE inhibition, % at 9.99 µM; in the data active = CPE inhibition above about 20%, passing the limit was not always enough; inconclusive = no clear call, values can overlap the other calls; tested in BHK-21 cells
Statin myotox sup = protects C2C12 myotubes from simvastatin toxicity; rescue of ATP level, % at 7.49 µM; hit rate 0.78% among 330,000; ATP luminescence, 48 h; scaled: DMSO 0, geranylgeraniol control 100;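 active = mean ATP rescue above about 67%, or every replicate alone reaching that limit, limit read from the data, passing the limit was not always enough; inconclusive = no clear call, values can overlap the other calls; inactive = mean under the limit and some replicate under it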;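 also: myotubes were challenged with 10 µM simvastatin during compound exposure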
XiGFP reactiv = X-chromosome reactivation activator; XiGFP mouse fibroblasts, % GFP-positive cells imaging, 3 d; cells co-treated with 5-aza-dC sensitizer; scaled so ellipticine positive control = 100%; AID 743238; hit rate 0.055% among 360,000; activation, % at 7.58 µM;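 active = mean normalized replicate activation at least 10% and every replicate at or above 10%; inconclusive = only one of the two criteria met; inactive = mean below 10% and not all replicates reach 10%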
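Material: XiGFP fibroblasts, SV40-immortalized; Buffer or medium: DMEM containing 5-aza-dC; Compound dosing: single point; Times: 3 days compound exposure.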
Cneo AK release = Cryptococcus neoformans lysis via adenylate kinase release | C. neoformans lysis, adenylate kinase release luminescence, 4 h; normalised: neutral wells 0, clomiphene wells 100 | lysis activity, % at 15 µM | hit rate 0.2% among 360,000;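 active = mean lysis activity across replicates of at least 80%, whatever share of replicates individually reach that level; inactive = mean lysis activity below 80%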
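Assay system: C. neoformans cells. Amount: yeast cell density of 5 × 10^6 cells/mL. Technique: AK luminescence. Buffer or medium: YPD. Times: static 4 h at 37 °C with compound, 1 h detection. Dosing: single-point compound dose. Read-out: lysis from increased AK signal.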
Of the large screens only hits and unclear results are named; the others gave an inactive call. Hits are enriched below; roughly 2.1% of the tested compounds scored in any of these assays.

COc1ccc(NC(=O)Nc2cccc3c2O[C@@H](CN(C)C(=O)NC(C)C)[C@@H](C)CN([C@H](C)CO)C3=O)cc1	none (no result: DENV2 CPE, Cneo AK release)
Cc1cc(C)n2nc(C)c(-c3ccc(Cl)cc3)c2n1	none
COc1ccc2c3c(n(C)c2c1)[C@@H](CO)N(C(C)=O)CC31CCN(C(=O)c2cnccn2)CC1	DENV2 CPE 23 (no result: Statin myotox sup, Cneo AK release)
C[C@@H]1CN([C@@H](C)CO)C(=O)c2ccccc2-c2ccccc2CO[C@H]1CN(C)S(=O)(=O)c1ccc(C#N)cc1	DENV2 CPE inconclusive (no result: Statin myotox sup)
COC(=O)c1nn(C23CC4CC(CC(C4)C2)C3)c2c1C(=O)N(c1ccc(Br)cc1)C2=O	Statin myotox sup 68 (no result: DENV2 CPE, XiGFP reactiv)
CS(=O)(=O)N1C[C@H](O)COC[C@H]2O[C@@H](CC(=O)NCc3ccc(-c4ccccc4)cc3)CC[C@@H]21	DENV2 CPE 79
Cc1ccccc1CN1C(=O)CN(S(C)(=O)=O)CC1(C)C(=O)NCc1ccccc1 (stereo not given)	DENV2 CPE 22.3 (no result: Statin myotox sup, Cneo AK release)
O=C(C[C@H]1CC[C@H]2[C@@H](COC[C@H](O)CN2CC2CCOCC2)O1)N1CCOCC1	none
O=S(=O)(c1ccccc1F)N1CC[C@@H]2[C@H]1c1cc(-c3ccccc3F)ccc1N[C@@H]2CO	DENV2 CPE 40
CN(C)CC(=O)N1[C@H](C#N)[C@H](c2ccc(C#CC3CCCCC3)cc2)[C@@H]1CO	DENV2 CPE 39.7
COc1ccccc1NC(=O)c1cc2ccc(O)cc2o/c1=N\O	Statin myotox sup 68.7 (no result: DENV2 CPE, XiGFP reactiv)
COc1ccc(S(=O)(=O)N(C)C[C@H]2Oc3ccc(NC(=O)CCCN(C)C)cc3CC(=O)N([C@H](C)CO)C[C@H]2C)cc1	DENV2 CPE 29 (no result: Statin myotox sup, Cneo AK release)
N#C/C(=C1\CCCN1)c1ccc2ccccc2n1	Statin myotox sup 77 (no result: DENV2 CPE, XiGFP reactiv)
COc1ccccc1S(=O)(=O)N1CC[C@H]2[C@H](CO)Nc3ccc(-c4ccccc4F)cc3[C@H]21	DENV2 CPE 21
COc1ccc2c3c(n(C)c2c1)[C@H](CO)N(C(=O)CC1CC1)CC31CCN(C(=O)C2CCC2)CC1	none (no result: DENV2 CPE, Statin myotox sup, Cneo AK release)
CCNc1nc(N)c(C(=O)C23CC4CC(CC(C4)C2)C3)s1	DENV2 CPE 53
C[C@@H]1CN([C@@H](C)CO)C(=O)c2cc(/C=C/c3ccccc3)cnc2O[C@H]1CN(C)Cc1ccncc1	none
C[C@@H]1CN([C@H](C)CO)C(=O)c2cc(NC(=O)c3ccncc3)ccc2O[C@H]1CN(C)S(=O)(=O)c1ccc(Cl)cc1	none
C[C@@H]1CN([C@@H](C)CO)S(=O)(=O)c2ccc(C#Cc3ccncc3)cc2O[C@@H]1CN(C)C(=O)C1CC1	DENV2 CPE inconclusive
COc1ccc(NC(=O)Nc2ccc3c(c2)C(=O)N([C@H](C)CO)C[C@@H](C)[C@H](CN(C)S(=O)(=O)c2c(C)noc2C)OCCCC[C@H](C)O3)cc1	DENV2 CPE inconclusive (no result: Statin myotox sup)
COc1ccc(N2CCN(c3cc(C(=O)NC4CCCCC4)ncn3)CC2)cc1OC	DENV2 CPE 22
COc1ccc(C#Cc2ccc([C@@H]3[C@@H](CO)N4C(=O)CN(C(=O)c5ccncc5)C[C@@H]34)cc2)cc1	DENV2 CPE 38 (no result: Statin myotox sup, Cneo AK release)
CC(C)CC#Cc1cnc2c(c1)C(=O)N([C@H](C)CO)C[C@@H](C)[C@H](CN(C)C(=O)Cc1ccccc1)O2	Statin myotox sup 101
COC(=O)C1=C(C)N(Cc2ccc(Br)cc2)C(=S)NC1c1cccc(F)c1 (stereo not given)	DENV2 CPE 26 (no result: Statin myotox sup, Cneo AK release)
COC(=O)C1=C(C)N(Cc2cccc(C(F)(F)F)c2)C(=NCC2CC2)NC1c1cccc(C(F)(F)F)c1 (stereo not given)	none (no result: Statin myotox sup, Cneo AK release)
O=C(C[C@@H]1C=C[C@@H](NC(=O)NC2CCCCC2)[C@H](CO)O1)NCc1ccc(F)cc1	none
Cc1ccc(C(=O)c2oc3ccccc3c2NC(=O)c2cc(-c3ccccc3O)n[nH]2)cc1	XiGFP reactiv 23 (no result: DENV2 CPE, Statin myotox sup, Cneo AK release)
COc1ccc2c3c(n(C)c2c1)[C@@H](CO)N(C(=O)C1CC1)CC31CCN(C(=O)c2ccncc2)CC1	none (no result: Statin myotox sup, Cneo AK release)
COC(=O)[C@@H]1C[C@H]2CC[C@H](O)C[C@H]2N1Cc1ccc(C(F)(F)F)cc1	DENV2 CPE 60.8
CCCNC(=O)N[C@H]1C=C[C@H](CC(=O)N2CCN(C)CC2)O[C@@H]1CO	DENV2 CPE 24.5
Cc1ccc(S(=O)(=O)NC(=O)C2(C)CCN2C(=O)Cc2cccs2)cc1 (stereo not given)	DENV2 CPE 49
C[C@@H]1CCCCO[C@H](CN(C)Cc2ccc(C(F)(F)F)cc2)[C@H](C)CN([C@H](C)CO)C(=O)c2cc(NC(=O)Cc3ccccc3)ccc2O1	Statin myotox sup 134
COc1ccccc1N1CCN(C(=O)c2ccc(S(=O)(=O)N3CCCCCC3)cc2)CC1	Statin myotox sup 127 (no result: DENV2 CPE, XiGFP reactiv)
C[C@@H]1CN([C@H](C)CO)C(=O)c2cc(NC(=O)NC3CCCCC3)ccc2O[C@@H](C)CCCCO[C@@H]1CN(C)Cc1ccccc1	none (no result: Statin myotox sup)
C[C@@H]1CCCCO[C@@H](CN(C)Cc2ccncc2)[C@H](C)CN([C@H](C)CO)C(=O)c2cc(NC(=O)c3ccccc3)ccc2O1	none
O=C(C[C@H]1CC[C@H]2[C@@H](COC[C@@H](O)CN2C(=O)c2cc(Cl)cc(Cl)c2)O1)N1CCc2ccccc2C1	Statin myotox sup 81
COCC(=O)N1[C@@H]2c3ccc(C4=CCCC4)c(=O)n3C[C@@H]2[C@@H](CO)[C@@H]1C(=O)N1CCCCC1	none
COc1ccc2oc(=N)c(C(=O)Nc3ccc(C)cc3)cc2c1	none
Cc1noc(C)c1S(=O)(=O)N(C)C[C@@H]1OCCCC[C@H](C)Oc2ccc(NC(=O)c3ccccc3)cc2C(=O)N([C@@H](C)CO)C[C@H]1C	none (no result: Statin myotox sup)
CCCC(=O)Nc1ccc2c(c1)OC[C@@H](C)N(Cc1ccccn1)C[C@H](C)[C@H](OC)CN(C)C2=O	none
O=C(C[C@H]1CC[C@H]2[C@@H](COC[C@H](O)CN2C(=O)Nc2ccccc2)O1)NC1Cc2ccccc2C1	none
C[C@@H]1CN([C@@H](C)CO)C(=O)c2c(c3ccccc3n2C)-c2ccccc2CO[C@H]1CN(C)S(=O)(=O)c1ccccc1F	none (no result: Statin myotox sup)
N#C[C@H]1[C@H](c2ccc(C3=CCCCC3)cc2)[C@@H](CO)N1C(=O)c1cccc(F)c1	none
Cc1ccc(-c2ccc([C@@H]3[C@@H](CO)N4CCCCN(S(=O)(=O)c5cccc(C)c5)C[C@H]34)cc2)cc1	none (no result: Statin myotox sup, XiGFP reactiv)
CN(C)CC(=O)Nc1ccc2c(c1)[C@H]1C[C@@H](CC(=O)NCc3cc(F)ccc3F)O[C@@H](CO)[C@H]1O2	none
Cc1cc(NC(=O)Cn2c(=O)oc3ccc(Cl)cc32)no1	DENV2 CPE 45
Cc1ccc(SCCNC(=S)Nc2cc(C)ccc2C)cc1	Statin myotox sup 73 (no result: DENV2 CPE, XiGFP reactiv)
N#C[C@@H]1[C@@H](c2ccc(C#CC3(O)CCCC3)cc2)[C@@H](CO)N1C(=O)C1CCC1	none

Compound activity as filed in PubChem.
